For data set [1], the system named is sulfotransferases (SULTs) in human intestine cytosol. Kind of data set: Sulfation of flavonoids by human intestine cytosol. The class given is in vitro ADME. The settings on record: for Km at 30 min: male, human, human intestine cytosol, pH 6.2. Put shortly:
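Cytosol (50 μg) from a person was incubated in 50 mM sodium phosphate pH 6.2 with 5 mM pNPS, 20 μM PAPS and test compound at 1 μM up to 1000 μM (upper limit varying by compound). After 30 min at 37°C, the reaction was stopped with 0.25 M Tris pH 8.7 and read at 401 nm. Product formation was linear with time. Km came from a Michaelis–Menten fit; means ± SD of three determinations.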

The target in data set [2] is T1, hSULT1A1 (Homo sapiens, UniProt P50225). Kind of data set: Sulfation of flavonoids by recombinant hSULT1A1. The class given is in vitro ADME.
The target in data set [3] is T1, hSULT1A1. Kind of data set: Inhibition of 2-naphthol sulfation by recombinant hSULT1A1. The class given is biochemical. Put shortly:
(§1)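 Test compound was added in DMSO (1% v/v final). Labelled substrates: [14C]2-naphthol 0.1 mM for hSULT1A1, [3H]DHEA 2 μM for hSULT2A1, [3H]oestradiol 0.15 μM for hSULT1E1. Incubated 30 min at 37°C, stopped with Tris pH 8.7, chloroform-extracted twice, aqueous phase scintillation-counted. IC50 from Hill-slope fit; three determinations.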

The subject of data set [4] is human intestine cytosol (SULT1A1 and SULT1A3). Kind of data set: Inhibition of 2-naphthol sulfation by human intestine cytosol. The class given is biochemical. The settings on record: read-out: IC50, 2-Naphthol sulfation, Cytosol, substrate 100 μM 2-naphthol. Summed up: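 Radioactive assay in 50 mM Tris (pH 6.2) with 20 μM PAPS and [14C]2-naphthol (0.1 mM final). Enzyme source: 100 μg intestine cytosol from a person. Test compound in DMSO (1% v/v final), 0.01–1000 μM. Incubated 30 min at 37°C, stopped with 0.25 M Tris (pH 8.7), extracted twice with chloroform, aqueous phase scintillation-counted. IC50 fitted with a Hill-slope equation; mean ± SD of three determinations.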

The target in data set [5] is T2, hSULT1A3 (Homo sapiens, UniProt P0DMM9). Kind of data set: Inhibition of dopamine sulfation by recombinant hSULT1A3. It is filed as biochemical.
The next data set concerns the target T3, hSULT1E1 (Homo sapiens, UniProt P49888).
T3 sequence (P49888 1-294): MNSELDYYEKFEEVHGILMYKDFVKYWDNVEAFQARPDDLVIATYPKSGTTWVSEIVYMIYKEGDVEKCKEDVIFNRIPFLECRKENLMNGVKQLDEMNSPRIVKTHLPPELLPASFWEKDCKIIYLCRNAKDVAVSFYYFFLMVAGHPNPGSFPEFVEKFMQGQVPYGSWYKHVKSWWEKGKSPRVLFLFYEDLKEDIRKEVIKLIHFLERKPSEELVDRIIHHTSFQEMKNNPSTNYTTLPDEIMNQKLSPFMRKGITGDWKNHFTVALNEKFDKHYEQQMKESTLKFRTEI
Kind of data set: Inhibition of oestradiol sulfation by recombinant hSULT1E1. It is filed as biochemical. The following applies: for Inhibition of hSULT1E1-catalysed oestradiol sulfation (in words): substrate 0.15 μM oestradiol, concentration range 1–1000 μM. Put shortly: as §1

Data set [6] addresses T1, hSULT1A1. Kind of data set: Inhibition of oestradiol sulfation by recombinant hSULT1A1. The class given is biochemical.
The test system of data set [7] is human intestine cytosolic SULTs. Kind of data set: Inhibition of oestradiol sulfation by human intestine cytosol. The settings on record: read-out: IC50, Oestradiol sulfation, Cytosol, substrate 0.15 μM oestradiol. It is filed as biochemical. Put shortly:
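[3H]oestradiol (0.15 μM final) sulfation by 100 μg intestine cytosol from a person. Buffer 50 mM Tris (pH 6.2) with 20 μM PAPS. Test compound in DMSO (1% v/v final), 0.01–1000 μM. Reaction 30 min at 37°C, quenched with 0.25 M Tris (pH 8.7), chloroform-extracted twice, aqueous phase counted by scintillation. IC50 from a Hill-slope fit; mean ± SD of three determinations.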

Another data set concerns the target T4, hSULT2A1 (Homo sapiens, UniProt Q06520).
T4 sequence (Q06520 1-285): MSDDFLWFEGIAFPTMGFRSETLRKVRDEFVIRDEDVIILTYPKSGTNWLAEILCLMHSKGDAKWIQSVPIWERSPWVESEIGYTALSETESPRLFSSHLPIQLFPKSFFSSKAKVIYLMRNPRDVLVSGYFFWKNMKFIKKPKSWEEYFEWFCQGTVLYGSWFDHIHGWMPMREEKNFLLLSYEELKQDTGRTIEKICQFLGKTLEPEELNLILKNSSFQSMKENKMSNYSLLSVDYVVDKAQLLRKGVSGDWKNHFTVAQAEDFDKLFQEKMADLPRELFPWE
Kind of data set: Inhibition of DHEA sulfation by recombinant hSULT2A1. It is filed as biochemical. The following applies: for Inhibition of hSULT2A1-catalysed DHEA sulfation (in words): substrate 2 μM DHEA, concentration range 1–1000 μM. Put shortly:
as §1

Data set [8] deals with T2, hSULT1A3. Kind of data set: Sulfation of flavonoids by recombinant hSULT1A3.
Where [9] appears, read: flavonoid as substrate, Michaelis–Menten equation (1), 1–1000 μM catechin, 1–1000 μM epicatechin, 1–128 μM hesperetin, 1–32 μM eriodictyol.
[10] abbreviates: flavonoid as substrate, substrate inhibition equation (2).
Setting [11] is: flavonoid as substrate, substrate inhibition equation (2), listed as catechin.
The mark [12] stands for this setting: substrate inhibition constant of flavonoid sulfation, equation (2).
The mark [13] stands for this setting: flavonoid as substrate, substrate inhibition equation (2), listed as hesperetin.

Like-named read-outs stand apart in the source and are kept apart here.

T1 sequence (P50225 whole entry): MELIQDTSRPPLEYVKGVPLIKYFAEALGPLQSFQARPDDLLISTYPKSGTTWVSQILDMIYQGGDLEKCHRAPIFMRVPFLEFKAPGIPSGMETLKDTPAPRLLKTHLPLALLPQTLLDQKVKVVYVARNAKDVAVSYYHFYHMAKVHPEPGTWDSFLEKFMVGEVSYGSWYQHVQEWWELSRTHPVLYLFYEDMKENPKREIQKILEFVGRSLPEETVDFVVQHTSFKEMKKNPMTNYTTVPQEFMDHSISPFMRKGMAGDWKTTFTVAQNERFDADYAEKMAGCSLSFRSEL
T2 sequence (P0DMM9 whole entry): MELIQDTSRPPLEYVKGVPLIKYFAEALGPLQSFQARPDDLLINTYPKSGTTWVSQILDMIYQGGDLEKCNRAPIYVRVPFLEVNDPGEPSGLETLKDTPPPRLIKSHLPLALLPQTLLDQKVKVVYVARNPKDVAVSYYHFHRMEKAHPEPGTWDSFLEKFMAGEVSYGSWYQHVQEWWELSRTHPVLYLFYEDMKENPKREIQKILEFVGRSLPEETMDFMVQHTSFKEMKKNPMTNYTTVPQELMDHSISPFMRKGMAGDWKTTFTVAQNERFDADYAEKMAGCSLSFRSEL

With `Oc1cc(O)c2c(c1)OC(c1ccc(O)c(O)c1)C(O)C2` (single isomer, unassigned; (+)) [Catechin, (+)catechin], the Michaelis constant (Km) was determined as 104 ± 7.3 µM in data set [1] (setting [9]), 165 ± 8.1 µM at hSULT1A1 [2] (setting [10]) and 236 ± 5.6 µM at hSULT1A3 [8] (setting [10]). Moreover, the Vmax in data set [1] (setting [9]) came to 6.7 ± 0.02 nmol/mg/min; on hSULT1A1 [2] (setting [10]), 187 ± 9.9 nmol/mg/min; at hSULT1A1 [2] (setting [11]), 187 nmol/mg/min; on hSULT1A3 [8] (setting [10]), 342 ± 8.2 nmol/mg/min; on hSULT1A3 [8] (setting [11]) it was 342 nmol/mg/min. In addition, the results for the Ki at hSULT1A1 [2] (setting [12]) and at hSULT1A3 [8] (setting [12]) were 6.37 ± 0.22 µM and 8 ± 0.29 µM, respectively. The IC50 on hSULT1A1 [3] (read-out: IC50, 2-Naphthol sulfation, hSULT1A1, substrate 100 μM 2-naphthol) is 8.4 ± 3.3 µM; in data set [4], 67.1 ± 6.3 µM; on hSULT1A3 [5] (read-out: IC50, Dopamine sulfation by hSULT1A3, substrate 50 μM dopamine), 82.5 ± 31.5 µM; on hSULT1A1 [6] (read-out: IC50, Oestradiol sulfation, hSULT1A1, substrate 0.15 μM oestradiol) it was 2.6 ± 0.4 µM; in [7], 10.1 ± 1.7 µM. The “Inhibition of hSULT1E1-catalysed oestradiol sulfation (in words)” value at hSULT1E1 (listed as (+)catechin) was “did not significantly inhibit”; at hSULT1E1 (listed as catechin), “not inhibited”. Further, the “Inhibition of hSULT2A1-catalysed DHEA sulfation (in words)” value on hSULT2A1 (listed as (+)Catechin) is on record as “did not significantly inhibit”; on hSULT2A1 (listed as catechin), “not inhibited”.

As to `Oc1cc(O)c2c(c1)O[C@H](c1ccc(O)c(O)c1)[C@H](O)C2` [Epicatechin, (−)epicatechin], the values for the maximum rate (Vmax) (in data set [1] (setting [9]); on hSULT1A1 [2] (setting [10]); on hSULT1A3 [8] (setting [10])) were 4.2 ± 0.2 nmol/mg/min, 188 nmol/mg/min and 442 nmol/mg/min, respectively. The Michaelis-Menten constant (Km) at 30 min in data set [1] amounted to 149 ± 9.2 µM. In addition, the Ki on hSULT1A1 [2] was determined as 8.7 ± 3.07 µM; on hSULT1A3 [8], 9.5 ± 0.21 µM. For the same compound, the IC50 on hSULT1A1 [3] stood at 42.5 ± 8.5 µM; in [4], 157 ± 37.6 µM; on hSULT1A3 [5] it was 117 ± 12.9 µM; at hSULT1A1 [6], 6.1 ± 1 µM; in data set [7], 22.7 ± 5.6 µM. Also, the “Inhibition of hSULT1E1-catalysed oestradiol sulfation (in words)” value is given as “did not significantly inhibit” on hSULT1E1 (listed as (−)epicatechin) and “not inhibited” on hSULT1E1 (listed as epicatechin). Further, the “Inhibition of hSULT2A1-catalysed DHEA sulfation (in words)” value at hSULT2A1 (listed as (−)epicatechin) was “did not significantly inhibit”; at hSULT2A1 (listed as epicatechin), “not inhibited”.

Consider `O=C1C[C@@H](c2ccc(O)c(O)c2)Oc2cc(O)cc(O)c21` [Eriodictyol, eriodictyol], for which the maximum rate (Vmax) in data set [1] (setting [9]) worked out at 19.4 ± 2.4 nmol/mg/min; at hSULT1A1 [2] (setting [10]) it was 98.6 nmol/mg/min; at hSULT1A3 [8] (setting [10]), 269 nmol/mg/min. Moreover, the Km at 30 min in data set [1] was determined as 220 ± 28 µM. In addition, the Ki at hSULT1A1 [2] came to 6.1 ± 0.14 µM; on hSULT1A3 [8], 4.6 ± 0.02 µM. The IC50 on hSULT1A1 [3] stood at 15.2 ± 0.9 µM; in data set [4], 28.9 ± 4.1 µM; on hSULT1A3 [5] it was 14.7 ± 8.9 µM; at hSULT1E1, 677 ± 120 µM; in data set [7], 11.8 ± 2 µM; at hSULT2A1, 139 ± 8.8 µM.

Take `COc1ccc([C@@H]2CC(=O)c3c(O)cc(O)cc3O2)cc1O` [Hesperetin]: the Vmax in data set [1] (setting [9]) turned out to be 8.9 ± 0.3 nmol/mg/min; on hSULT1A1 [2] (setting [13]), 92.7 nmol/mg/min; at hSULT1A3 [8] (setting [10]), 303 ± 5.8 nmol/mg/min; on hSULT1A3 [8] (setting [13]), 303 nmol/mg/min. Also, in [1], the Michaelis constant (Km) at 30 min stood at 66 ± 3.3 µM. Also, the figures for the Ki at hSULT1A1 [2] and at hSULT1A3 [8] were 3.7 ± 0.11 µM and 4.2 ± 0.06 µM, respectively. The IC50 at hSULT1A1 [3] came out at 23.4 ± 5.75 µM; in data set [4] it was 32.2 ± 3.6 µM; at hSULT1A3 [5], 20.8 ± 8.1 µM; on hSULT1E1, 90.4 ± 11.5 µM; in [7], 3.6 ± 0.4 µM; on hSULT2A1, 152 ± 14.9 µM.

The record behind these values is publication PMC3106293 (Xenobiotica; the fate of foreign compounds in biological …, 2009).
